In brackets after ≈: the same amount, converted by molar mass.
What was measured:
[1] = test system: Gram-positive mastitis organisms (57); test: MIC testing; format: cell-based; conditions: all 57 Gram-positive bovine mastitis isolates
In short: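 MICs were run per CLSI guidelines for lipophilic compounds across the pooled bovine mastitis isolates. MIC was the lowest concentration preventing growth, judged visually and by OD600. MIC50 and MIC90 are the lowest concentrations inhibiting 50% and 90% of the whole collection.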

[2] = test system: Streptococcus agalactiae (12); test: MIC testing; format: cell-based
In short: (§1)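 Clinical bovine mastitis isolates from Australian dairy cattle, except MRSA isolates, which came from small-animal infections. Streptococci were speciated by biochemical tests and partial 16S rDNA sequencing. S. aureus was separated from coagulase-negative staphylococci by tube coagulase and latex agglutination. MICs followed CLSI guidelines for lipophilic compounds: lowest concentration preventing growth, judged visually and by OD600. MIC50/MIC90 were collated per species.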

[3] = test system: Staphylococcus aureus (20); test: MIC testing; format: cell-based
In short: as §1

[4] = test system: Coagulase-negative staphylococci (14); test: MIC testing; format: cell-based
In short: as §1

[5] = test system: Streptococcus uberis (11); test: MIC testing; format: cell-based
In short: as §1

MRSA (10) = test: MIC testing; format: cell-based, methicillin-resistant Staphylococcus aureus
In short: as §1

[6] = Solubility of lasalocid in various solvents and milk; format: physicochemical; conditions: thermodynamic from solid
In short: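 Excess solid test compound was added to each solvent and shaken for 24 hours. Samples were then filtered through 0.45 µm nylon, diluted and quantified by reversed-phase C8 HPLC with UV detection at 308 nm. The mobile phase was methanol:1.5% acetic acid (90:10) at 1.0 mL/min. All measurements were made in triplicate.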

[7] = pH-solubility determination of lasalocid; format: physicochemical
In short: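 pH–solubility used MilliQ water adjusted with NaOH/HCl, or Universal buffer adjusted with 0.2 M NaOH, over pH 1.8–8. The buffer contained boric, citric and phosphoric acids at 0.04 M each. Excess solid was shaken for 24 hours, filtered through 0.45 µm nylon, diluted and quantified by C8 HPLC-UV at 308 nm. Measurements were made in triplicate.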

Milk distribution study = format: in vivo, Lactating Holstein dairy cows; conditions: six doses of 150 or 300 mg at 12-hourly intervals per quarter (IVP 7, IVP 8)
In short: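 Lactating Holstein cows aged 2–10 years had two contralateral quarters challenged intramammarily with S. uberis. After mastitis was detected, quarters received a PVP–lasalocid solid dispersion in Miglyol 812/Aerosil R972 after each milking, six infusions 12-hourly. Milk was sampled at set times, with time 0 at the first dose. Samples of 100 µL were extracted with 900 µL methanol, centrifuged and analysed by C8 HPLC-UV at 308 nm.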

CC[C@@H](C(=O)[C@@H](C)[C@@H](O)[C@H](C)CCc1ccc(C)c(O)c1C(=O)O)[C@H]1O[C@](CC)([C@H]2CC[C@](O)(CC)[C@H](C)O2)C[C@@H]1C [lasalocid]
MIC50 [1]: 2 µg/mL (≈ 3.39 µM)
MIC90 [1]: 4 µg/mL (≈ 6.77 µM)
MIC50 ([2]; Streptococcus agalactiae): 2 µg/mL (≈ 3.39 µM)
MIC90 ([2]; Streptococcus agalactiae): 4 µg/mL (≈ 6.77 µM)
MIC range ([2]; n=12 isolates): 2 to 4 µg/mL
MIC50 ([3]; Staphylococcus aureus): 1 µg/mL (≈ 1.69 µM)
MIC90 ([3]; Staphylococcus aureus): 1 µg/mL (≈ 1.69 µM)
MIC range ([3]; n=20 isolates): 0.5 to 1 µg/mL
MIC50 [4]: 1 µg/mL (≈ 1.69 µM)
MIC90 [4]: 2 µg/mL (≈ 3.39 µM)
MIC range ([4]; n=14 isolates): 0.5 to 2 µg/mL
MIC50 ([5]; Streptococcus uberis): 0.5 µg/mL (≈ 0.846 µM)
MIC90 ([5]; Streptococcus uberis): 0.5 µg/mL (≈ 0.846 µM)
MIC range ([5]; n=11 isolates): 0.5 to 1 µg/mL
MIC50 (MRSA (10); Staphylococcus aureus, MRSA): 0.5 µg/mL (≈ 0.846 µM)
MIC90 (MRSA (10); Staphylococcus aureus, MRSA): 0.5 µg/mL (≈ 0.846 µM)
MIC range (MRSA (10); n=10 isolates from small animals): 0.25 to 0.5 µg/mL
solubility at 24 h ([6]; DMSO, organic solvent or mixture): 298000 ± 42400 µg/mL (≈ 504000 µM)
solubility at 24 h ([6]; MilliQ water, water): 750 ± 100 µg/mL (≈ 1270 µM)
solubility at 24 h ([6]; methanol, organic solvent or mixture): 84700 ± 1630 µg/mL (≈ 143000 µM)
solubility at 24 h ([6]; milk, plasma or biological fluid): 438 ± 13.1 µg/mL (≈ 741 µM)
Solubility at pH 1.8 ([7]; MilliQ water with NaOH and HCl for pH adjustment): non-detectable
Solubility at pH 1.8 ([7]; Universal buffer): nondetectable
solubility at 24 h ([7]; Universal buffer, pH 8, aqueous buffer, thermodynamic from solid): 9.66 ± 0.04 µg/mL (≈ 16.4 µM)
Time after the first dose until which high milk concentration was maintained (Milk distribution study): 72 h
Time after the first treatment by which residues in milk were not detectable (Milk distribution study): ≤ 144 h
Time of peak lasalocid concentration in milk after the first dose (Milk distribution study): 24 h
